Assay results: ChEMBL document CHEMBL1944532, “Synthesis and evaluation of anticancer activity of some novel 6-aryl-2-(p-sulfamylphenyl)-pyridazin-3(2H)-ones” (Eur J Med Chem, 2012)
Activity calls are given as the source filed them. No cut-off for these calls is given here.

Key:
K562 = assay: Cytotoxicity against human K562 cells assessed as cell growth at 10 uM after 48 hrs by SRB assay; assay type: functional; settings: K562, 48 h, read-out: Activity
How it was run: (§1)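 NCI primary single-dose screen at 10^-5 M against the ~60 human tumour cell line panel. Cells grown in RPMI-1640 with 5% fetal calf serum and 2 mM L-glutamine and pre-incubated 24 h before compound addition. Compound added from DMSO solution with 48 h exposure. Growth read by sulforhodamine B protein staining.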

RPMI-8226 = assay: Cytotoxicity against human RPMI8226 cells assessed as cell growth at 10 uM after 48 hrs by SRB assay; assay type: functional; settings: RPMI-8226, 48 h, read-out: Activity
How it was run: (§2)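 NCI primary single-dose screen at 10^-5 M against the full panel of about 60 human tumor cell lines. Cells were in RPMI-1640 with 5% fetal calf serum and 2 mM L-glutamine and preincubated 24 h. Compound was given in DMSO with 48 h exposure. Growth was estimated by sulforhodamine B protein assay.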

SR = assay: Cytotoxicity against human SR cells assessed as cell growth at 10 uM after 48 hrs by SRB assay; assay type: functional; settings: read-out: Activity
How it was run: (§3)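 NCI primary one-dose screen at 10^-5 M against the full panel of about 60 human tumour cell lines, run to the NCI Drug Evaluation Branch protocol.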

A549 = assay: Cytotoxicity against human A549/ATCC cells assessed as cell growth at 10 uM after 48 hrs by SRB assay; assay type: functional; settings: A549, 48 h, read-out: Activity; how it was run: as §1
EKVX = assay: Cytotoxicity against human EKVX cells assessed as cell growth at 10 uM after 48 hrs by SRB assay; assay type: functional; settings: read-out: Activity; how it was run: as §1
COLO 205 [1] = assay: Cytotoxicity against human COLO205 cells assessed as cell growth at 10 uM after 48 hrs by SRB assay; assay type: functional; settings: COLO 205, 48 h, read-out: Activity; how it was run: as §1
SW-620 = assay: Cytotoxicity against human SW620 cells assessed as cell growth at 10 uM after 48 hrs by SRB assay; assay type: functional; settings: SW-620, 48 h, read-out: Activity; how it was run: as §3
SNB-19 = assay: Cytotoxicity against human SNB19 cells assessed as cell growth at 10 uM after 48 hrs by SRB assay; assay type: functional; settings: SNB-19, 48 h, read-out: Activity; how it was run: as §3
SK-OV-3 = assay: Cytotoxicity against human SKOV3 cells assessed as cell growth at 10 uM after 48 hrs by SRB assay; assay type: functional; settings: SK-OV-3, 48 h, read-out: Activity; how it was run: as §3
786-0 = assay: Cytotoxicity against human 786-0 cells assessed as cell growth at 10 uM after 48 hrs by SRB assay; assay type: functional; settings: 786-0, 48 h, read-out: Activity; how it was run: as §1
ACHN = assay: Cytotoxicity against human ACHN cells assessed as cell growth at 10 uM after 48 hrs by SRB assay; assay type: functional; settings: read-out: Activity; how it was run: as §1
T47D = assay: Cytotoxicity against human T47D cells assessed as cell growth at 10 uM after 48 hrs by SRB assay; assay type: functional; settings: read-out: Activity; how it was run: as §3
MDA-MB-468 = assay: Cytotoxicity against human MDA-MB-468 cells assessed as cell growth at 10 uM after 48 hrs by SRB assay; assay type: functional; settings: MDA-MB-468, 48 h, read-out: Activity; how it was run: as §2
MOLT-4 = assay: Cytotoxicity against human MOLT4 cells after 48 hrs by SRB assay; assay type: functional; settings: MOLT-4, 48 h
How it was run: (§4)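 NCI five-dose screen on the ~60-line human tumor panel. Cells grown in RPMI-1640 with 5% fetal calf serum and 2 mM L-glutamine, seeded at line-dependent density and preincubated 24 h. Compound added from DMSO at 10-fold dilutions from 10^-4 to 10^-8 M, continuous exposure 48 h. Growth read by sulforhodamine B protein stain. GI50, TGI and LC50 derived per line.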

COLO 205 [2] = assay: Cytotoxicity against human COLO205 cells after 48 hrs by SRB assay; assay type: functional; settings: COLO 205, 48 h
How it was run: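 NCI ~60-line panel in RPMI-1640 with 5% fetal calf serum and 2 mM L-glutamine, pre-incubated 24 h. Compound in DMSO tested at five 10-fold concentrations (10^-4 to 10^-8 M) with 48 h continuous exposure. Growth measured by sulforhodamine B protein assay. GI50 (50% net growth inhibition), TGI (total inhibition) and LC50 (50% net cell death) derived from dose-response.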

OVCAR-3 = assay: Cytotoxicity against human OVCAR3 cells after 48 hrs by SRB assay; assay type: functional; settings: OVCAR-3, 48 h; how it was run: as §4
OVCAR-5 = assay: Cytotoxicity against human OVCAR5 cells after 48 hrs by SRB assay; assay type: functional; settings: OVCAR-5, 48 h; how it was run: as §4
SN12C = assay: Cytotoxicity against human SN12C cells after 48 hrs by SRB assay; assay type: functional
How it was run: (§5)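 NCI 60-cell-line five-dose screen. Cells were grown in 1640 medium with 5% fetal calf serum and 2 mM L-glutamine, with inoculum density set by cell line, and pre-incubated 24 h. Compound in DMSO was added at 10^-4 to 10^-8 M (10-fold steps) with 48 h continuous exposure. Growth was read by SRB protein assay, and GI50, TGI and LC50 were derived from dose-response.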

UO-31 = assay: Cytotoxicity against human UO31 cells after 48 hrs by SRB assay; assay type: functional; settings: UO-31, 48 h; how it was run: as §5
MCF7 = assay: Cytotoxicity against human MCF7 cells after 48 hrs by SRB assay; assay type: functional; settings: MCF7, 48 h; how it was run: as §4
MDA-MB-231 [3] = assay: Cytotoxicity against human MDA-MB-231/ATCC cells after 48 hrs by SRB assay; assay type: functional; settings: MDA-MB-231, 48 h; how it was run: as §4
[4] = Toxicity in ip dosed athymic nude mouse assessed as lethality after 2 weeks; assay type: organism-based; settings: in vivo
How it was run: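 Maximum tolerated dose determination in athymic nude mice. Single ip injection of 400, 200 or 100 mg/kg, one mouse per dose. Compound solubilized in DMSO. Feed and water ad libitum. Mice observed 2 weeks for body weight loss, lethality and other toxicity signs; sacrificed if weight loss exceeds 20%.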

MDA-MB-231 [5] = assay: Antitumor activity against human MDA-MB-231 cells implanted in mouse dosed qd for 4 days by formazan dye-based hollow fiber assay; assay type: functional, organism-based
How it was run: (§6)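 Cells grown inside polyvinylidene fluoride hollow fibers; each line implanted into both intraperitoneal and subcutaneous compartments in mice. Compound given ip at two doses on a QD x 4 schedule. Fibers then recovered and viable cell mass measured by formazan dye conversion. Scored 2 per dose giving ≥50% reduction in viable cell mass (%T/C 50).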

NCI-H23 = assay: Antitumor activity against human NCI-H23 cells implanted in mouse dosed qd for 4 days by formazan dye-based hollow fiber assay; assay type: functional, organism-based; how it was run: as §6

## CCc1ccc(-c2ccc(=O)n(-c3ccc(S(N)(=O)=O)cc3)n2)cc1
K562
  growth at 10 µM: 11%
RPMI-8226
  growth at 10 µM: -29.9%
SR
  growth at 10 µM: -11.9%
A549
  growth at 10 µM: 18%
EKVX
  growth at 10 µM: 69.1%
COLO 205 [1]
  growth at 10 µM: 26%
SW-620
  growth at 10 µM: 35%
SNB-19
  growth at 10 µM: 57.6%
SK-OV-3
  growth at 10 µM: 49.5%
786-0
  growth at 10 µM: 50%
ACHN
  growth at 10 µM: 60.3%
T47D
  growth at 10 µM: 33.4%
MDA-MB-468
  growth at 10 µM: 7.89%
MOLT-4
  LC50: > 100 µM
MOLT-4; read-out: GI50
  GI50: 0.573 µM
MOLT-4; read-out: pGI50 (converted)
  GI50: 0.575 µM
MOLT-4; read-out: pTGI
  TGI: > 100 µM
COLO 205 [2]
  LC50: > 100 µM
COLO 205 [2]; read-out: GI50
  GI50: 0.976 µM
COLO 205 [2]; read-out: pGI50 (converted)
  GI50: 0.977 µM
COLO 205 [2]; read-out: pTGI (converted)
  TGI: 30.9 µM
OVCAR-3
  LC50: > 100 µM
OVCAR-3; read-out: GI50
  GI50: 0.429 µM
OVCAR-3; read-out: pGI50 (converted)
  GI50: 0.427 µM
OVCAR-3; read-out: pTGI
  TGI: > 100 µM
OVCAR-5
  LC50: > 100 µM
OVCAR-5; read-out: GI50
  GI50: 41.4 µM
OVCAR-5; read-out: pGI50 (converted)
  GI50: 41.7 µM
OVCAR-5; read-out: pTGI
  TGI: > 100 µM
SN12C
  LC50: > 100 µM
SN12C; read-out: GI50
  GI50: 5.84 µM
SN12C; read-out: pGI50 (converted)
  GI50: 5.89 µM
SN12C; read-out: pTGI
  TGI: > 100 µM
UO-31
  LC50: > 100 µM
UO-31; read-out: GI50
  GI50: > 100 µM
UO-31; read-out: pGI50 (converted)
  GI50: > 100 µM
UO-31; read-out: pTGI
  TGI: > 100 µM
MCF7
  LC50: > 100 µM
MCF7; read-out: GI50
  GI50: 0.615 µM
MCF7; read-out: pGI50 (converted)
  GI50: 0.617 µM
MCF7; read-out: pTGI (converted)
  TGI: 19.1 µM
MDA-MB-231 [3]
  LC50: > 100 µM
MDA-MB-231 [3]; read-out: GI50
  GI50: 12.1 µM
MDA-MB-231 [3]; read-out: pGI50 (converted)
  GI50: 12 µM
MDA-MB-231 [3]; read-out: pTGI
  TGI: > 100 µM
[4]
  MTD at 336 h: 400 mg/kg
MDA-MB-231 [5]
  Activity: inactive
NCI-H23
  Activity: inactive
